# Assay outcomes (PubChem)
# NPY-Y1 PAM-ag: potentiates or activates human NPY-Y1 receptor; P25929; NPY-Y1 expressing cells, potentiator/agonist activation; activation, % at 3.6 µM; hit rate 0.37% among 220,000; in the data active means activation above about 33%, passing the limit was not always enough;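 further: cells stimulated with NPY at EC10 then isoproterenol at EC100; 0% = low agonist plus stimulus and 100% = saturating agonist plus stimulus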
# Target sequence (P25929 whole entry, looked up): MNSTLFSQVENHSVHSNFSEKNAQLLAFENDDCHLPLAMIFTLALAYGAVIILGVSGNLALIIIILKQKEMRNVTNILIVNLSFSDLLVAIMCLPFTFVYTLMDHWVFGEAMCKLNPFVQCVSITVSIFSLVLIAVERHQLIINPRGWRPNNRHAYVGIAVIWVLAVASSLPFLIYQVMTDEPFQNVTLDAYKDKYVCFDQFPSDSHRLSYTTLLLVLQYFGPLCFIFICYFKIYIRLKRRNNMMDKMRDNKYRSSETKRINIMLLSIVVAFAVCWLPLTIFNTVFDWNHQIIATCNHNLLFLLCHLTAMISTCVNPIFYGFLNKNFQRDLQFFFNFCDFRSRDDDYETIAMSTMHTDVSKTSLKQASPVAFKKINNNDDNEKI
# NPY Y2 blocker: NPY-Y2 (human) receptor antagonism; P49146; NPY-Y2 expressing cells, antagonist mode; inhibition, % at 2.7 µM; hit rate 0.99% among 140,000; AID 793; in the data active means inhibition above about 17%;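 further: 0% = vehicle with agonist challenge and 100% = reference antagonist with challenge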
# NPY-Y2 PAM-ag: potentiates or activates human NPY-Y2 receptor. P49146. cells expressing NPY-Y2, potentiator/agonist read-out. activation, % at 3.6 µM. hit rate 0.45% among 220,000. AID 1359; in the data active means activation above about 27%;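 further: cells stimulated with NPY near EC25 plus isoproterenol at EC100; 0% = vehicle plus submaximal agonist and 100% = vehicle plus saturating agonist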
# NPY-Y1 antag: antagonists of human neuropeptide Y receptor Y1; HEK293-CNG Y1 cells, membrane potential fluorescence; NPY at EC95, then isoproterenol; inhibition, % at 3.6 µM; P25929; hit rate 1% among 200,000;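 active means inhibition above the campaign mean inhibition of all tested compounds plus 3 SD, cut at about 20% in these data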;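 further: 0% = DMSO wells given NPY plus isoproterenol and 100% = isoproterenol alone without NPY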
#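 Material: HEK293 cells co-expressing NPY Y1 receptor and cyclic-nucleotide gated channel. Timing: compound incubation 1 h at room temperature, readout 45 min post-stimulation. Signal: fluorescence, membrane potential probe.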
# * hit, by the source's call; / = not tested or not shown. An excerpt weighted towards active compounds, which were near 1.8% of everything screened.
SMILES,NPY-Y1 PAM-ag,NPY Y2 blocker,NPY-Y2 PAM-ag,NPY-Y1 antag
CCOC(=O)/C=C1\NC(C)(C)Cc2cc(OC)c(OC)cc21,4.3,-0.1,-19.3,-2.8
CN(C)/C=C(/C(=O)c1ccccc1Cl)S(=O)(=O)c1ccccc1,-9.4,2.7,-16.6,39.2*
Cc1ccc(NC(=O)C(C)OC(=O)c2ccc(NS(=O)(=O)c3ccc(F)c(F)c3)cc2)cc1 (centres undefined),9.5,-0.2,20.5,1.1
O=C(CSc1nc2ccccc2[nH]1)NCC1CCCO1 (centres undefined),-5.7,1.9,-5.5,-3.7
O=[N+]([O-])c1ccc(N/N=C/c2cn(Cc3ccc(F)cc3)c3ccccc23)nc1,21.0,2.4,4.3,2.7
COCC(=O)Nc1ccc(Br)cc1C,2.1,/,-4.4,3.7
Cc1cc(Oc2ccc(Br)cc2)nc(SCC(=O)c2ccccc2)n1,-71.7,38.8*,-56.2,52.2*
Cc1ccc(N=C(NO)c2nonc2N)c(C)c1,-15.6,3.0,4.1,0.5
CCOC(=O)NN1C(=O)c2ccccc2NC1c1ccc(OC)c(OC)c1 (centres undefined),12.9,/,-5.2,1.4
CCOC(=O)c1cnc2ccc(OCC)cc2c1N1CCN(c2ccccc2)CC1,-36.2,17.4*,-28.5,29.3*
CC(C)CN1CCN(Cc2cc(F)ccc2-n2cccn2)CC1CCO (centres undefined),-11.0,/,-2.8,21.6*
Cc1cccc(NC2=C/C(=N/S(=O)(=O)c3cccs3)c3ccccc3C2=O)c1,-29.8,-8.5,-13.3,-3.3
O=C(CNCC1CCCO1)Nc1ccccc1N1CCOCC1 (centres undefined),41.8*,2.0,3.4,-1.4
N=c1c(C(=O)NCc2ccco2)cc2c(=O)n3ccccc3nc2n1Cc1ccc(Cl)cc1,10.0,25.0*,-25.4,36.0*
COC(=O)CN1C(c2ccc(OC)cc2)=Nc2ccc(Cl)cc2C1c1ccccc1 (centres undefined),-7.0,22.9*,-9.3,24.6*
Cc1ccc(C(=O)Nn2cnnc2)cc1[N+](=O)[O-],8.0,17.7*,-14.6,-1.3
CNC(=O)C(=O)Nc1nc(C23CC4CC(CC(C4)C2)C3)cs1,-4.4,/,-0.4,6.4
COc1ccc(N(C(=O)Cn2nnc(-c3ccccc3F)n2)C(C(=O)NCC2CCCO2)c2ccc(Cl)cc2)cc1 (centres undefined),9.1,/,-5.8,2.5
CC(C)NCC(O)Cn1c2c(c3ccccc31)CCc1c-2cnn1-c1ccccc1 (centres undefined),49.9*,1.0,43.0*,-6.0
COc1ccc(NC(=O)COc2ccc(C(=O)NC3CCCc4ccccc43)cc2OC)cc1 (centres undefined),-10.5,3.8,4.4,-4.7
COc1ccc(-c2noc(-c3ccccc3C(=O)Nc3cccc(OC)c3)n2)cc1,-80.1,24.5*,-13.6,43.0*
O=C(NC1CCCCC1)C(c1ccc(F)cc1)N(Cc1ccco1)C(=O)c1ccccn1 (centres undefined),2.8,/,-13.4,15.0
CCOC(=O)CSc1nc2c(sc(=S)n2Cc2ccco2)c(=O)n1-c1ccc(F)cc1,-2.2,19.4*,-14.0,20.8*
CCCN(CCC)C(=O)CSc1nc2ccccc2c(=O)n1C1CCCC1,-22.3,25.4*,9.3,28.6*
Cc1nc2sc(C#N)c(N)c2c2c1CCCC2,-84.4,25.0*,-43.4,21.7*
SMILES,NPY-Y1 PAM-ag,NPY Y2 blocker,NPY-Y2 PAM-ag,NPY-Y1 antag
O=C(O)Cc1cc(C(=O)Nc2ccc(Br)cc2)sc1-c1ccccc1,-12.4,5.4,5.5,6.2
COC(=O)C(Cc1ccccc1)NC(=O)c1cc(S(=O)(=O)N(C)C)ccc1Cl (centres undefined),-1.9,/,1.3,-0.9
COC(=O)c1ccc(COC(=O)CNC(=O)c2ccco2)cc1,-0.4,2.5,-4.2,9.2
CCCNCC(O)COc1ccccc1C(=O)CCc1ccccc1 (centres undefined),98.6*,7.8,87.2*,-7.2
CCCN(CC(=O)Nc1c(C)cccc1CC)C(=O)SCC,-26.5,18.1*,-3.3,19.4
CCOC(=O)c1c(-c2ccc(OC)cc2)cn2ccccc12,0.8,/,-8.5,7.4
COc1ccc(S(=O)(=O)N(Cc2ccccc2)Cc2nc(-c3ccccc3)no2)cc1,-31.4,21.3*,2.2,41.0*
O=C(/C=C/c1ccc2c(c1)OCO2)NCCSCc1ccc(Cl)cc1,-37.4,22.6*,-16.2,37.3*
Nc1nonc1C(=O)NCCNCc1cc(Br)ccc1OCc1ccc(F)cc1,-39.0,15.2,-7.3,14.0
CCOC(=O)CCc1c(C)c2ccc(OCC)c(C)c2oc1=O,-15.6,29.0*,-10.8,33.2*
CC(C)C(NC(=O)c1ccccc1)C(=O)OCc1cc([N+](=O)[O-])cc2c1OCOC2 (centres undefined),-8.0,1.8,7.5,4.4
CCOc1ccc2c(c1)-c1c(ssc1=S)C(C)(C)N2,44.4*,-9.9,44.5*,-14.0
CCCSC1=C(C#N)C2(CCCCC2)C(C#N)=C(N)N1,53.5*,/,31.9*,-12.9
COC(=O)CSc1nc(C)cc(Oc2ccccc2)n1,-7.8,2.7,-11.7,6.4
O=C(Cn1c2[n+](c3ccccc31)CC(O)CS2)c1ccccc1 (centres undefined),7.9,/,0.6,2.9
O=C(NC(=S)NCc1ccccc1)C1CCCCC1,-3.3,0.4,-2.9,1.9
O=C(COC(=O)c1ccc(S(=O)(=O)NCc2ccco2)cc1)NC1CCCCCC1,16.4,1.2,7.8,2.1
O=C(OCn1nnc2ccccc2c1=O)c1cc(-c2ccccc2)nc2ccccc12,7.1,-0.2,-1.2,-3.1
CCCCCOc1ccc(Br)cc1/C(C)=N/NC1=NCCN1,-46.4,54.4*,-20.6,27.4*
CCOC(=O)c1cc2c(ccn2C)n1CC(=O)N1CCN(c2ccccc2OC)CC1,13.1,2.5,4.2,0.3
CCOc1ccc(OCCOCCNCCOC)cc1,-4.2,3.7,-1.5,1.4
CC(O)c1c(OCc2ccccc2)ncnc1OCc1ccccc1 (centres undefined),-27.4,3.2,-14.5,32.9*
OC(CNCCC(c1ccccc1)c1ccccc1)COc1ccccc1 (centres undefined),96.0*,/,89.5*,-8.7
FC(F)(F)c1ccccc1CN1CCN(C2CCCCCC2)CC1,-7.3,21.9*,-7.9,23.2*
Cc1ccc(-c2nnn(C/C(N)=N/O)n2)cc1,2.3,/,-5.6,-1.6
COC(=O)CN1C(c2cccc(Cl)c2)=Nc2ccc(Cl)cc2C1c1ccccc1 (centres undefined),-42.9,27.6*,-21.2,38.7*
O=S(=O)(NCC1CCCO1)c1ccc(Cl)nc1 (centres undefined),10.3,/,-2.3,/
O=C(CSc1nnc(-c2ccc(Cl)cc2)n1Cc1ccco1)NCc1ccc2c(c1)OCO2,-24.1,40.9*,-17.6,41.9*
Fc1cccc(NC(=S)N2CCCCC2)c1,104.1*,0.9,-4.5,-2.6
O=C(Nc1cc(C(=O)N2CCCC2)ccc1N1CCCC1)c1ccccc1F,44.3*,1.7,39.4*,-8.0
